Calls of active or inactive are those of the source. The rule behind the calls is not given here.
Key:
[1] = target: T1, Transforming growth factor beta-1 proprotein/Mothers against decapentaplegic homolog 3 (Mus musculus) (UniProt P04202+Q8BUN5); assay: Inhibition of TGF-beta1/smad3 signaling pathway in mouse NIH/3T3 cells at 10 uM after 18 hrs by CAGA-luciferase reporter gene assay relative to control; format: cell-based
Method in brief: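 CAGA12-luciferase stably transfected NIH3T3 cells plated overnight. Treated with TGF-β1 (5 ng/mL) with or without compound at 10 µM in DMEM containing 0.1% FBS for 18 h. Lysate luminescence integrated over the first 20 s. Inhibition ratio calculated from TGF-β1-stimulated signal of treated versus control wells; mean of three independent experiments.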

[2] = target: T1, Transforming growth factor beta-1 proprotein/Mothers against decapentaplegic homolog 3 (Mus musculus); assay: Inhibition of TGF-beta1/smad3 signaling pathway in mouse NIH/3T3 cells at 5 to 40 uM after 18 hrs by CAGA-luciferase reporter gene assay; format: cell-based
Method in brief: (§1)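 CAGA12-luciferase NIH3T3 cells stimulated with TGF-β1 (5 ng/mL) in 0.1% FBS DMEM alongside compound at 5, 10, 20 and 40 µM for 18 h. Lysate luciferase read over the first 20 s. Triplicate.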

[3] = target: Transforming growth factor beta-1 proprotein (Mus musculus) (UniProt P04202); assay: Inhibition of TGF-beta1 in mouse Mlg cells assessed as decrease in cell viability at 10 uM after 24 hrs by MTT assay; format: cell-based
Chain of Transforming growth factor beta-1 proprotein (Mus musculus) (P04202 whole entry): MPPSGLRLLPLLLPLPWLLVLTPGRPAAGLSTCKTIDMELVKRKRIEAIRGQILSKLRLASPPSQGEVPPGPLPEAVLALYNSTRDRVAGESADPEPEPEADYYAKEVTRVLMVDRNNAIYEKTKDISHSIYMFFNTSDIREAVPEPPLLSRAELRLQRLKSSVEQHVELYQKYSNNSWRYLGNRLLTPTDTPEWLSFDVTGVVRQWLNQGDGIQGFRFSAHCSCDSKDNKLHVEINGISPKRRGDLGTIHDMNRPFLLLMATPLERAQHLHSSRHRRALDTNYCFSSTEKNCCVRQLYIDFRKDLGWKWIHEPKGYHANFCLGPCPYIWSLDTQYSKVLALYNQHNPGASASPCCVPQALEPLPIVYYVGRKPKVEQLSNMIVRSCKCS
Method in brief: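 Mlg cells exposed to TGF-β1 (5 ng/mL) with or without compound at 10 µM for 24 h; DMSO-treated cells served as control. MTT added for 4 h, then DMSO, and absorbance read. Viability normalized to control as 100%. Triplicate.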

[4] = target: Transforming growth factor beta-1 proprotein (Mus musculus) (UniProt P04202); assay: Inhibition of TGF-beta1 in mouse Mlg cells assessed as reduction in cell migration at 10 uM after 24 hrs by wound healing based light microscopy
Method in brief: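 Confluent Mlg monolayers scratched to a 100-µm wound. Cells then cultured in serum-free medium with or without TGF-β1 (5 ng/mL) and compound at 10 µM. Light-microscope images taken at 0, 12 and 24 h; wound area expressed relative to the initial scratch.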

[5] = target: Transforming growth factor beta-1 proprotein (Mus musculus) (UniProt P04202); assay: Inhibition of TGF-beta1 in mouse Mlg cells assessed as reduction in alpha-SMA mRNA expression level at 10 uM after 24 hrs by qRT-PCR method; format: cell-based
Method in brief: (§2)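 Mlg lung fibroblasts treated with or without TGF-β1 (5 ng/mL) plus compound at 10 µM for 24 h. α-SMA, Col1a1 and Fn1 mRNA measured by real-time PCR with β-actin reference primers. n=3.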

[6] = target: Transforming growth factor beta-1 proprotein (Mus musculus) (UniProt P04202); assay: Inhibition of TGF-beta1 in mouse Mlg cells assessed as reduction in Col1a1 mRNA expression level at 10 uM after 24 hrs by qRT-PCR method; format: cell-based; method in brief: as §2
[7] = target: Transforming growth factor beta-1 proprotein (Mus musculus) (UniProt P04202); assay: Inhibition of TGF-beta1 in mouse Mlg cells assessed as reduction in fibronectin mRNA expression level at 10 uM after 24 hrs by qRT-PCR method; format: cell-based; method in brief: as §2
[8] = target: T1, Transforming growth factor beta-1 proprotein/Mothers against decapentaplegic homolog 3 (Mus musculus); assay: Inhibition of TGF-beta1/smad3 signaling pathway in mouse NIH/3T3 cells at 40 uM after 18 hrs by CAGA-luciferase reporter gene assay; format: cell-based; method in brief: as §1
[9] = target: T1, Transforming growth factor beta-1 proprotein/Mothers against decapentaplegic homolog 3 (Mus musculus); assay: Inhibition of TGF-beta1/smad3 signaling pathway in mouse NIH/3T3 cell extract assessed as decrease in alpha-SMA protein expression at 10 uM after 24 hrs by Western blot analysis
[10] = target: T1, Transforming growth factor beta-1 proprotein/Mothers against decapentaplegic homolog 3 (Mus musculus); assay: Inhibition of TGF-beta1/smad3 signaling pathway in mouse NIH/3T3 cells assessed as decrease in ECM production at 10 uM after 24 hrs; format: cell-based
[11] = target: T1, Transforming growth factor beta-1 proprotein/Mothers against decapentaplegic homolog 3 (Mus musculus); assay: Inhibition of TGF-beta1/smad3 signaling pathway in mouse NIH/3T3 cell extract assessed as decrease in Smad3 phosphorylation at 10 uM after 30 mins by Western blot analysis; format: protein assay
Mus musculus [12] = assay: Antifibrotic activity in bleomycin-induced pulmonary fibrosis in C57BL/6 mouse model assessed as fibrotic area in lungs at 100 mg/kg, po qd administered from day 7 to 14 by hematoxylin-eosin staining based fluorescence microscopy; format: functional
Method in brief: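 Male C57BL/6 mice (7-8 weeks, n=5/group) given intratracheal bleomycin 2 U/kg under chloral hydrate anaesthesia. Dosing at 100 mg/kg daily from day 7 to day 14, sacrifice at day 14. Left lungs formalin-fixed, paraffin-embedded, 5 µm sections HE-stained. Fibrosis ratio taken as fibrotic-region pixels over total lung pixels.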

Mus musculus [13] = assay: Antifibrotic activity in bleomycin-induced pulmonary fibrosis in C57BL/6 mouse model assessed as decrease in collagen content in lung at 100 mg/kg, po qd administered from day 7 to 14 by spectrophotometric method; format: functional, organism-based
Method in brief: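 Bleomycin model as above: 2 U/kg intratracheal in male C57BL/6 mice, 100 mg/kg daily from day 7 to day 14. Right lungs collected at day 14, dried and acid-hydrolysed, filtered, and pH adjusted to 6.5-8.0. Hydroxyproline then measured by chloramine-T spectrophotometry.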

Mus musculus [14] = assay: In vivo inhibition of TGF-beta1/smad3 signaling pathway in bleomycin-induced pulmonary fibrosis in C57BL/6 mouse model assessed as decrease in Col1 protein expression level in lung tissue at 100 mg/kg, po qd administered from day 7 to 14 by Western blot analysis; format: functional, organism-based
Mus musculus [15] = assay: In vivo inhibition of TGF-beta1/smad3 signaling pathway in bleomycin-induced pulmonary fibrosis in C57BL/6 mouse model assessed as decrease in alpha-SMA level in lung tissue at 100 mg/kg, po qd administered from day 7 to 14 by immunohistochemical analysis; format: functional, organism-based
Method in brief: (§3)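 Lungs from bleomycin-challenged C57BL/6 mice (2 U/kg intratracheal; 100 mg/kg daily, days 7-14) were paraffin-embedded and dewaxed. Citrate (0.01 M) microwave antigen retrieval, then 5% serum block. Primary antibodies overnight at 4 °C: α-SMA 1:200, collagen I 1:100, p-Smad3 1:50. Secondary antibody 1 h at room temperature, then hematoxylin counterstain and microscopy.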

Mus musculus [16] = assay: In vivo inhibition of TGF-beta1/smad3 signaling pathway in bleomycin-induced pulmonary fibrosis in C57BL/6 mouse model assessed as decrease in Col1 level in lung tissue at 100 mg/kg, po qd administered from day 7 to 14 by immunohistochemical analysis; format: functional, organism-based; method in brief: as §3
Mus musculus [17] = assay: In vivo inhibition of TGF-beta1/smad3 signaling pathway in bleomycin-induced pulmonary fibrosis in C57BL/6 mouse model assessed as decrease in smad3 phosphorylation level in lung tissue at 100 mg/kg, po qd administered from day 7 to 14 by immunohistochemical analysis; format: functional, organism-based; method in brief: as §3

T1 sequence (P04202 279-390 limits assumed): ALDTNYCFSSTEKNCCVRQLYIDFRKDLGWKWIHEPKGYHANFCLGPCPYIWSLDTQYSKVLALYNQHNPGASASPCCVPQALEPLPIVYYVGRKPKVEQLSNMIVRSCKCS
T1 sequence (Q8BUN5 2-425 partner limits assumed): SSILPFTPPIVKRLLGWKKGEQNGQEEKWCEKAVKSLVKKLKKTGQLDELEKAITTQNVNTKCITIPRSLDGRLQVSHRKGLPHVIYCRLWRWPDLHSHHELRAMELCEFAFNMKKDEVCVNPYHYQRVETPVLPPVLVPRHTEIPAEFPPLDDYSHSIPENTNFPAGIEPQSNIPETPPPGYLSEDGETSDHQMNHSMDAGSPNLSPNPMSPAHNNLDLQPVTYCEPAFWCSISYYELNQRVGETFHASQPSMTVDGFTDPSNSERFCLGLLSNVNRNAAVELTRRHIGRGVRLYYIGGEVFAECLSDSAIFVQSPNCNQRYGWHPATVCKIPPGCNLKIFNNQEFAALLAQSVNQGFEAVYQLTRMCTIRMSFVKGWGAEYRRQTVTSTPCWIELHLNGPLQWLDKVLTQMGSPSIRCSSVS

C=C1C(=O)O[C@@H]2C[C@@]3(C)CC[C@@H](OC(C)=O)[C@]4(CO4)[C@@H]3C[C@H]12
inhibition [1]: -2.36%

C=C1C(=O)O[C@@H]2C[C@@]3(C)CC[C@@H](O[Si](C)(C)C(C)(C)C)C(=C)[C@@H]3C[C@H]12
inhibition [1]: 27.8%

C=C1[C@H](O)CC[C@]2(C)C[C@H]3OC(=O)[C@@H](CN(C)C)[C@H]3C[C@@H]12
inhibition [2]: Active

C=C1C(=O)O[C@@H]2C[C@@]3(C)CC[C@@H](OC(=O)CP(=O)(OCC)OCC)[C@]4(CO4)[C@@H]3C[C@H]12
inhibition [1]: 3.67%

C=C1C(=O)O[C@@H]2C[C@@]3(C)CCC[C@H](C)[C@@]34O[C@H]4[C@H]12
inhibition [1]: 77.7%
inhibition [3]: Active
inhibition [4]: Active
inhibition [5]: Active
inhibition [6]: Active
inhibition [7]: Active

C=C1C(=O)O[C@@H]2C[C@@]3(C)CCC(=O)C(=C)[C@@H]3C[C@H]12
inhibition [1]: 2.24%

CN(C)C[C@@H]1C(=O)O[C@@H]2C[C@@]3(C)CC[C@@H](OC(=O)C4=CCCCC4)[C@]4(CO4)[C@@H]3C[C@H]12
inhibition [2]: Active

C=C1C(=O)O[C@@H]2C[C@@]3(C)CC[C@@H](O)[C@]4(CO4)[C@@H]3C[C@H]12
inhibition [1]: 46%
inhibition [3]: Active
inhibition [4]: Active
inhibition [5]: Active
inhibition [6]: Active
inhibition [7]: Active

C=C1C(=O)O[C@@H]2C[C@@]3(C)CC[C@@H](OC(=O)CCCCCCC)[C@]4(CO4)[C@@H]3C[C@H]12
inhibition [1]: -7.65%

C=C1C(=O)O[C@@H]2C[C@@]3(C)CC[C@@H](OC(=O)[C@@H](NC(=O)OC(C)(C)C)C(C)C)[C@]4(CO4)[C@@H]3C[C@H]12
inhibition [1]: 17.1%

C=C1C(=O)O[C@@H]2C[C@@]3(C)CCC[C@]4(CO4)[C@@H]3C[C@H]12
inhibition [1]: 3.08%

C=C1C(=O)O[C@@H]2C[C@@]3(C)CC[C@@H](OC(=O)/C=C/C(=O)OCC)[C@]4(CO4)[C@@H]3C[C@H]12
inhibition [1]: 71.3%
inhibition [3]: Active
inhibition [4]: Active
inhibition [6]: Active

C=C1C(=O)O[C@@H]2C[C@@]3(C)CC[C@@H](OC(=O)c4ccccc4)[C@]4(CO4)[C@@H]3C[C@H]12
inhibition [1]: 26.7%

C#CCCCC(=O)O[C@@H]1CC[C@]2(C)C[C@H]3OC(=O)C(=C)[C@H]3C[C@H]2[C@@]12CO2
inhibition [1]: 6.65%

C=C1C(=O)O[C@@H]2C[C@@]3(C)CC[C@@H](O)C(=C)[C@@H]3C[C@H]12
inhibition [1]: 61.9%
inhibition [3]: Active
inhibition [4]: Active
inhibition [6]: Active
inhibition [7]: Active

CCOC(=O)/C=C/C(=O)O[C@@H]1CC[C@]2(C)C[C@H]3OC(=O)[C@@H](CN(C)C)[C@H]3C[C@H]2[C@@]12CO2.O=C(O)/C=C/C(=O)O
inhibition [8]: Active
inhibition [9]: Active
inhibition [10]: Active
inhibition [11]: Active
Activity (Mus musculus [12]): 53.5%
Activity (Mus musculus [13]): Active
inhibition (Mus musculus [14]): Active
inhibition (Mus musculus [15]): Active
inhibition (Mus musculus [16]): Active
inhibition (Mus musculus [17]): Active

C=C1C(=O)O[C@@H]2C[C@@]3(C)CC[C@@H](OC(=O)/C=C/CCC)[C@]4(CO4)[C@@H]3C[C@H]12
inhibition [1]: 13.5%

C=C1C(=O)O[C@@H]2C[C@@]3(C)CC[C@@H](OC(C)=O)C(=C)[C@@H]3C[C@H]12
inhibition [1]: 6.58%

C=C1C(=O)O[C@@H]2C[C@@]3(C)CC[C@@H](OC(=O)C4=CCCCC4)[C@]4(CO4)[C@@H]3C[C@H]12
inhibition [1]: 34.8%
inhibition [4]: inactive

C=C1C(=O)O[C@@H]2C[C@@]3(C)CC[C@@H](OC(=O)C4CC4)C(=C)[C@@H]3C[C@H]12
inhibition [1]: 4.63%

C=C1C(=O)O[C@@H]2C[C@@]3(C)CC[C@@H](OC(=O)[C@@H](NC(=O)OC(C)(C)C)C(C)C)C(=C)[C@@H]3C[C@H]12
inhibition [1]: 22%
